Results published in ChEMBL document CHEMBL4732269, “Design, Synthesis, and Biological Evaluation of Imidazopyridines as PD-1/PD-L1 Antagonists” (ACS Med Chem Lett, 2021).
Active and inactive are the calls of the source. No cut-off for these calls is given here.

Experiments:
Type in all cases: protein-complex assay
[1] = molecular target: T1, Programmed cell death protein 1/Programmed cell death 1 ligand 1 (Homo sapiens, UniProt Q15116+Q9NZQ7); assay: Antagonist activity at PD1/PD-L1 (unknown origin) assessed as disruption of PD-1/PD-L1 complex by measuring PD-L1 dimerization at 50 uM measured after 2 hrs by HTRF assay
[2] = molecular target: T1, Programmed cell death protein 1/Programmed cell death 1 ligand 1; assay: Antagonist activity at PD1/PD-L1 (unknown origin) assessed as disruption of PD-1/PD-L1 complex by measuring PD-L1 dimerization by 1H-NMR analysis; conditions: filed as antagonist
In short: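 PD-L1 was expressed in E. coli BL21 (DE3) as inclusion bodies, then refolded by drop-wise dilution into 0.1 M Tris pH 8.0, 1 M L-Arg HCl, 2 mM EDTA, and 0.25 mM each of oxidized and reduced glutathione. It was dialyzed against 10 mM Tris pH 8.0 with 20 mM NaCl. Final size-exclusion chromatography was run in PBS pH 7.4 for NMR.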

[3] = molecular target: T2, Programmed cell death protein 1/Programmed cell death 1 ligand 1 (Homo sapiens, UniProt Q9NZQ7); assay: Antagonist activity at PD1/PD-L1 (unknown origin) assessed as disruption of PD-1/PD-L1 complex by measuring PD-L1 dimerization measured after 2 hrs by HTRF assay
In short: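 PD-1/PD-L1 binding measured by HTRF with a commercial kit following the kit protocol, at 20 μL final volume. Each compound was run as its own dilution series, and plates were incubated 2 h at RT before the TR-FRET read. Signals were background-subtracted on the negative control and normalized to the positive control. Averaged data were fitted with a normalized Hill equation to give the IC50.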

[4] = molecular target: T1, Programmed cell death protein 1/Programmed cell death 1 ligand 1; assay: Antagonist activity at PD1/PD-L1 (unknown origin)
[5] = molecular target: T1, Programmed cell death protein 1/Programmed cell death 1 ligand 1; assay: Antagonist activity at human PD1/PD-L1
[6] = molecular target: T2, Programmed cell death protein 1/Programmed cell death 1 ligand 1; assay: Antagonist activity at human PD1/PD-L1 preincubated with PD-L1 for 1 hr followed by incubation with PD1 for 1 hr by ELISA

T2 sequence (Q15116 whole entry): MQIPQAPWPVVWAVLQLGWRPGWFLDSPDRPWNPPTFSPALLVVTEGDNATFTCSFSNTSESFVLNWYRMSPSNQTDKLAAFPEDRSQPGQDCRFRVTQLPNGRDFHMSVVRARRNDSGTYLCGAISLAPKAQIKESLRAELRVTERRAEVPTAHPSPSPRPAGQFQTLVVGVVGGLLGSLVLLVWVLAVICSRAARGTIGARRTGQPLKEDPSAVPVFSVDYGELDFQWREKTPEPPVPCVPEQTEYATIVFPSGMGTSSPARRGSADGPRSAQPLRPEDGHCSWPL
T2 sequence (Q9NZQ7 whole entry): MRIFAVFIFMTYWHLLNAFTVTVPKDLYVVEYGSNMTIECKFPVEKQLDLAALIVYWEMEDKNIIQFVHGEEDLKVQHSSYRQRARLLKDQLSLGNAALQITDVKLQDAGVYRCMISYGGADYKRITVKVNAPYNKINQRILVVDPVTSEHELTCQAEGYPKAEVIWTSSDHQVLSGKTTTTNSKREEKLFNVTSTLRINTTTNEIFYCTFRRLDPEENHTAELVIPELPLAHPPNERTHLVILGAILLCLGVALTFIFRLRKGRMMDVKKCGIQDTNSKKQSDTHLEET
T1 sequence (Q15116 whole entry): as the sequence (Q15116 whole entry) above
T1 sequence (Q9NZQ7 whole entry): as the sequence (Q9NZQ7 whole entry) above

Cc1c(COc2ccc3nc(CN)c(NCc4cccc(-c5nn[nH]n5)c4)n3c2)cccc1-c1ccc(F)cc1 was tested, and the Activity [1] was “inactive”.
In the case of Cc1c(COc2ccc3nc(CN)c(NC(C)c4ccccc4)n3c2)cccc1-c1ccccc1 (stereo not drawn), the Activity [2] is reported as “Active”, the Activity ([1]; filed as antagonist) is reported as “Active” and the IC50 [3] is reported as 9.33 µM.
For CC(O)C(NC(=O)NC(CC(N)=O)c1nc(C(N)CO)no1)C(=O)O (stereo not drawn), the IC50 [4] was 5000 µM.
For Cc1c(COc2ccc3nc(CN)c(NCCc4ccccc4)n3c2)cccc1-c1ccccc1, the Activity [2] was “Active”, the Activity ([1]; filed as antagonist) was “Active” and the IC50 [3] was 16.8 µM.
In the case of Cc1c(COc2ccc3nc(CN)c(NCc4ccccc4)n3c2)cccc1-c1ccccc1, the Activity [2] is reported as “Active”, the Activity ([1]; filed as antagonist) is reported as “Active” and the IC50 [3] is reported as 10.2 µM.
Cc1c(COc2ccc3nc(CN)c(NCc4cccc(C#N)c4)n3c2)cccc1-c1ccc(F)cc1 was tested, and the Activity [1] was “inactive”.
In the case of Cc1c(Oc2ccc3nc(CN)c(NCc4ccccc4)n3c2)cccc1-c1ccccc1, the Activity [2] is reported as “Active” and the Activity ([1]; filed as antagonist) is reported as “Active”.
For Cc1c(COc2ccc3nc([C@@H](N)CO)c(NCc4ccccc4)n3c2)cccc1-c1ccccc1, the Activity [1] was “inactive”.
Cc1c(-c2ccccc2)cccc1-c1nc2c(s1)CNCC2 was tested, and the IC50 [5] was at most 0.1 µM.
Cc1c(COc2ccc3nc(CN)c(NCc4ccccc4)n3c2)cccc1-c1ccc2c(c1)OCCO2 was tested, and the Activity ([1]; filed as antagonist) was “Active” and the IC50 [3] was 22.9 µM.
With Cc1c(COc2ccc3nc(CN)c(NCCc4ccccc4)n3c2)cccc1-c1ccc(F)cc1 the Activity [1] was “inactive”.
In the case of Cc1cc2nc(CN)c(NCc3ccccc3)n2cc1OCc1cccc(-c2ccc3c(c2)OCCO3)c1C, the Activity ([1]; filed as antagonist) is reported as “Active” and the IC50 [3] is reported as 1.83 µM.
Cc1c(COc2ccc3nc([C@H](N)CO)c(NCc4ccccc4)n3c2)cccc1-c1ccccc1 was tested, and the Activity [1] was “inactive”.
In the case of N#Cc1cncc(COc2cc(O[C@H]3CCc4c(-c5ccccc5F)cccc43)c(Cl)cc2CN2CC[C@@H](O)C2)c1, the IC50 [6] is reported as under 0.1 µM.
